Bioassay records deposited in PubChem BioAssay by Broad Institute.
A selection: hits, their analogues and other compounds. The true share with any hit is near 2.6%.
E-selectin induc: induces E-selectin expression in human endothelial cells | P16581 | hit rate 0.37% among 260,000 | AID 686992 | activation, % at 7.58 µM | HUVEC E-selectin immunofluorescence imaging; normalized: neutral wells 0, TNF-alpha wells 100;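 active means mean E-selectin-positive cell signal at least 10% of the positive control, reached in at least 60% of replicates, without over 20% cell loss; inconclusive means no rule given, readout overlaps actives, possibly toxicity-flagged; inactive means the rest, including those meeting only one limit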
Target sequence (P16581 whole entry, looked up): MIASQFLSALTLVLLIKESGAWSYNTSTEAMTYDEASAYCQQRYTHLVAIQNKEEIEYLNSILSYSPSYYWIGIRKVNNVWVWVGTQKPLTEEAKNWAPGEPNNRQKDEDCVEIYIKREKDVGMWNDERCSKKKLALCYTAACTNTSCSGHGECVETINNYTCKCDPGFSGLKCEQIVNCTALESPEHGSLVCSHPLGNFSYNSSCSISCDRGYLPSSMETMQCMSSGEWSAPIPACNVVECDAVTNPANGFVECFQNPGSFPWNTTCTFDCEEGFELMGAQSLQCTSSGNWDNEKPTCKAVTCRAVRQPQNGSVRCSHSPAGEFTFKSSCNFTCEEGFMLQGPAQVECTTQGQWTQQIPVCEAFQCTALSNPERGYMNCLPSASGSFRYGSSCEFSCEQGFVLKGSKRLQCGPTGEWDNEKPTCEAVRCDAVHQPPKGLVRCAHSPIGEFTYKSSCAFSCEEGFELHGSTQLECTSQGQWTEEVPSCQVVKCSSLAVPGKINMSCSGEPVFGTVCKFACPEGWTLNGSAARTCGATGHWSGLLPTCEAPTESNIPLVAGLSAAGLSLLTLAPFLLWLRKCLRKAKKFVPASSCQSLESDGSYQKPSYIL
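Read-out basis: % PE-positive cells; Test system: HUVEC primary endothelial cells; Technique: immunofluorescence imaging; Dosing: single-point compound dose.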
DENV2 CPE: DENV2-induced cell death inhibition; CPE inhibition, % at 9.99 µM; DENV2-infected cells, cytopathic effect rescue, plate reader; hit rate 1.7% among 350,000; in the data active means CPE inhibition above about 20%, passing the limit was not always enough; inconclusive means no clear call, values can overlap the other calls; tested in BHK-21 cells;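 further: 0% = median of neutral control wells and 100% = median of positive control wells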
miR-122 sensor: inhibitors of miR-122 in Huh7 cells; hit rate 0.3% among 340,000; activation (reporter increase), % at 12.5 µM; Huh7 miR-122 Renilla luciferase sensor, 48 h; neutral wells = 0, positive control = 100;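 active means mean replicate activation score at least 90 and every replicate individually at or above 90; inconclusive means only one of the two criteria met; inactive means neither criterion met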;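 further: higher luciferase means less miR-122 activity so hits act as miR-122 inhibitors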
CFTR F508del cor: correctors of CFTR F508del function in bronchial epithelial cells. hit rate 0.36% among 350,000. activity (quench increase), % at 7.58 µM. CFBE cells, YFP halide quenching; stimulated with forskolin plus potentiator P3; % fluorescence drop versus neutral controls. AID 720511;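 active means mean added fluorescence quench of at least 8% versus neutral control, with both replicates also reaching 8%; inconclusive means only one of the mean or replicate conditions met; inactive means mean below 8% and not both replicates reaching 8%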;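 further: cells transiently co-express mutant CFTR-F508del with the halide-sensitive YFP; corrector assay measuring rescue of mutant channel to the surface after 24 h compound exposure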
ERAP1 inh: blocks human ERAP1 aminopeptidase activity; Q9NZ08; recombinant ERAP1, Leu-AMC fluorescence, 60 min; inhibition, % at 10.7 µM; hit rate 0.15% among 340,000; AID 652197;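 active means mean replicate inhibition of at least 30%, or all replicates individually reaching that 30% level; inactive means mean below 30% and not every replicate reaching it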;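 further: 0% = neutral control wells and 100% = L-leucinethiol positive control wells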
INS-1E GSIS act: GLuc luminescence reporter in INS-1E cells, primary screen for activators of glucose-dependent secretion of insulin. activation, % at 16.6 µM. INS-1E GLuc reporter insulin secretion, 2-3 h. hit rate 0.61% among 370,000;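 active means lowest replicate activation of at least 40%, so every replicate reaches that level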;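 further: 0% = median of neutral control wells and 100% = median of IBMX positive control wells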
* marks the source's active call; other numbers are inactive results; ! = repeats disagree; [ ] = another dose, or the depositor's remark.

What do the screens show for `Cc1cccc(-c2cc3nc4c(c(N5CCCC(O)C5)n3n2)CCC4)c1` (stereo not drawn)?
miR-122 sensor: -0.1; INS-1E GSIS act: 85.6*

Results for COc1ccc(/C=N/NC(=O)c2cccnc2)cc1CSc1ccccn1 ?
DENV2 CPE: -3.0; CFTR F508del cor: 11.0*; INS-1E GSIS act: -4.0

Results for CO[C@H]1CN(C)C(=O)c2ccc(NS(=O)(=O)c3cccc(F)c3)cc2OC[C@@H](C)N(Cc2cc(F)ccc2F)C[C@@H]1C ?
E-selectin induc: 0.0; DENV2 CPE: -8.0; CFTR F508del cor: 1.3; ERAP1 inh: -1.7; INS-1E GSIS act: -34.8

Results for COc1ccc(Nc2nc(C)cc(C)c2C(N)=O)cc1 ?
miR-122 sensor: -0.7; INS-1E GSIS act: -0.9

How did CCN1/C(=C/c2ccc3cc(C)ccc3[n+]2CC)Sc2ccccc21 do in these assays?
CFTR F508del cor: -37.9; ERAP1 inh: 18.2; INS-1E GSIS act: -41.3

How did COc1ccc(C[C@H]2CN3C(=NC[C@@H]3C(C)C)N2C[C@H](C)NC(=O)c2ccc(C)c(Br)c2)cc1 do in these assays?
E-selectin induc: 0.3; DENV2 CPE: -15.7; miR-122 sensor: 4.9; CFTR F508del cor: -0.2

What do the screens show for `COCC(=O)Nc1ccc2c(c1)C(=O)N(C)C[C@H](OC)[C@H](C)CN(C(=O)c1ccncc1)[C@H](C)CO2`?
E-selectin induc: 0.0; DENV2 CPE: 1.6; miR-122 sensor: 6.1[16.7 µM]; CFTR F508del cor: 1.6; ERAP1 inh: -1.3; INS-1E GSIS act: 11.4

Results for C[C@@H]1CN([C@H](C)CO)C(=O)c2cccc(NC(=O)Nc3ccc(C(F)(F)F)cc3)c2O[C@@H]1CN(C)C(=O)Nc1ccccc1 ?
E-selectin induc: 0.4; DENV2 CPE: 43.2*; miR-122 sensor: -5.5[16.7 µM]; CFTR F508del cor: 1.8; ERAP1 inh: 3.5; INS-1E GSIS act: -13.4

Results for CN(C)C(=O)C[C@H]1C[C@@H]2c3cc(NC(=O)c4ccc5c(c4)OCO5)ccc3O[C@@H]2[C@@H](CO)O1 ?
E-selectin induc: -0.2; DENV2 CPE: -16.7; miR-122 sensor: 0.1[16.7 µM]; CFTR F508del cor: -3.9; ERAP1 inh: -0.2; INS-1E GSIS act: 8.5

What do the screens show for `CCCc1c(-c2ccc(F)cc2)ncn1CCc1ccccc1OC`?
E-selectin induc: 0.0; DENV2 CPE: 13.0; CFTR F508del cor: 4.0; ERAP1 inh: 2.0; INS-1E GSIS act: -5.4

Results for COCC(=O)NC[C@@H]1[C@@H](c2ccc(-c3ccccc3)cc2)[C@H](CO)N1C(C)=O ?
E-selectin induc: 9.6; DENV2 CPE: 40.6*; miR-122 sensor: 12.1[16.7 µM]; CFTR F508del cor: 0.2; ERAP1 inh: -1.0; INS-1E GSIS act: 3.8

What do the screens show for `COc1ccc(S(=O)(=O)Nc2ccc3c(c2)CC(=O)N([C@H](C)CO)C[C@H](C)[C@@H](CN(C)S(=O)(=O)c2ccc(F)cc2)O3)cc1`?
E-selectin induc: -12.3; DENV2 CPE: 0.3; miR-122 sensor: -3.4[16.7 µM]; CFTR F508del cor: 1.0; INS-1E GSIS act: -33.0

Results for O=C(C[C@H]1CC[C@H](NS(=O)(=O)c2ccccc2)[C@H](CO)O1)NCCN1CCCCC1 ?
E-selectin induc: -0.7; DENV2 CPE: -3.6; CFTR F508del cor: -2.7; ERAP1 inh: -2.5; INS-1E GSIS act: 17.5

Results for CCOc1ccc(CCNC(=O)COC(=O)c2ccc(C)s2)cc1OCC ?
E-selectin induc: -0.3; DENV2 CPE: 7.7; CFTR F508del cor: 1.8; ERAP1 inh: 1.5; INS-1E GSIS act: 52.3*

Results for CN1CCN(C(=S)Nc2ccc(Cl)c(Cl)c2)CC1 ?
DENV2 CPE: 77.7*; miR-122 sensor: 27.2; CFTR F508del cor: 0.3; ERAP1 inh: -2.8; INS-1E GSIS act: -14.8

What do the screens show for `CN(C)CC(=O)Nc1ccc2c(c1)[C@@H]1C[C@H](CC(=O)NC3CCCC3)O[C@H](CO)[C@@H]1O2`?
E-selectin induc: -0.5; DENV2 CPE: 10.2; miR-122 sensor: 1.3[16.7 µM]; CFTR F508del cor: -0.4; ERAP1 inh: 0.3; INS-1E GSIS act: -2.7

How did OC[C@H]1[C@@H](c2ccccc2)C2(CN(Cc3ccccc3F)C2)N1Cc1ccccc1F do in these assays?
INS-1E GSIS act: -17.3

What do the screens show for `COc1ccc(C)c(-n2c(=O)n(Cc3ccccc3)c(=O)c3[nH]cnc32)c1`?
E-selectin induc: 2.5; DENV2 CPE: 0.4; miR-122 sensor: -4.8; CFTR F508del cor: 1.7; ERAP1 inh: -1.4; INS-1E GSIS act: 62.9*

Results for NC(=O)c1cc(C(=O)c2ccc(Cl)cc2Cl)c[nH]1 ?
E-selectin induc: 0.5; DENV2 CPE: 32.8*; miR-122 sensor: -2.3; CFTR F508del cor: 2.8; ERAP1 inh: -3.2; INS-1E GSIS act: 25.4

How did CCCCCc1ccc(OCCCC[n+]2ccc(C)cc2)c(CCCCC)c1 do in these assays?
E-selectin induc: -0.2; DENV2 CPE: 8.0; CFTR F508del cor: inconclusive; ERAP1 inh: 11.1; INS-1E GSIS act: 109.4*

What do the screens show for `O=C(COC(=O)c1ccc(Br)o1)Nc1ccc2[nH]c(=O)[nH]c2c1`?
E-selectin induc: 26.7*; DENV2 CPE: 3.8; miR-122 sensor: -0.4; CFTR F508del cor: 1.4; ERAP1 inh: 0.7; INS-1E GSIS act: 2.0

Results for COc1ccc2c3c(n(C)c2c1)[C@@H](CO)N(C(=O)NC1CCCCC1)CC31CN(C)C1 ?
E-selectin induc: -0.3; DENV2 CPE: 32.0*; CFTR F508del cor: 0.3; ERAP1 inh: -3.1; INS-1E GSIS act: 14.7

What do the screens show for `COCC(=O)Nc1ccc2c(c1)[C@H]1C[C@H](CC(=O)N3CCN(C)CC3)O[C@H](CO)[C@H]1O2`?
E-selectin induc: 0.5; DENV2 CPE: -6.0; miR-122 sensor: -2.8[16.7 µM]; CFTR F508del cor: 2.0; INS-1E GSIS act: 2.0
